Where only a bound is given, the exact number is not on record here.

Format in all cases: functional, organism-based
Assay [1] is filed under the species Homo sapiens. Put plainly: Compound was tested for the inhibitory activity against serotonin secretion by adenosine -Diphosphate (ADP (1-5 uM)). The procedure, abridged: (§1)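 Human platelet-rich plasma (3 × 10^8/mL) prelabeled with [14C]serotonin. Inhibitor added 1 min before the inducer: ADP 1–5 μM, AA 0.2–1 mM, or U46619 0.3 μM with aspirin 1 mM. Dense-granule secretion measured as release of radioactivity. Mean IC50 ± SEM, three to nine donors.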

The species entered for assay [2] is Homo sapiens. Nature of the assay: Compound was tested for the inhibitory activity against serotonin secretion by arachidonic acid (AA (0.1-1 mM)). To be noted: in the assay text read “AA (0.2-1 mM)” for “AA (0.1-1 mM)”. The procedure, abridged: as §1
The species entered for assay [3] is Homo sapiens. Put plainly: Compound was tested for the inhibitory activity against human platelet aggregation by adenosine -Diphosphate (ADP (1-5 uM)). An outline of the steps:
(§2)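 Human platelet-rich plasma, count adjusted to 3 × 10^8/mL. Turbidometric (Born) aggregometry. Inhibitor added 1 min before inducer, which was used at the minimum level giving maximal aggregation. IC50 taken from change in light-transmittance amplitude after 6 min for ADP (secondary aggregation only) and 4 min for AA and U46619. U46619 samples contained aspirin 1 mM. Mean ± SEM, three to nine donors.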

For assay [4], the species on record is Homo sapiens. Put plainly: Compound was tested for the inhibitory activity against serotonin secretion by U-46,619 (0.3 uM) + Aspirin (ASA, 1 mM). An outline of the steps:
as §1

The species named for assay [5] is Homo sapiens. Nature of the assay: Compound was tested for the inhibitory activity against human platelet aggregation by arachidonic acid (AA (0.1-1 mM)). To be noted: in the assay text read “AA (0.2-1 mM)” for “AA (0.1-1 mM)”. An outline of the steps:
as §2

Assay [6] is filed under the species Homo sapiens. Nature of the assay: Compound was tested for the inhibitory activity against human platelet aggregation by U46,619 (0.3 uM) + Aspirin (ASA, 1 mM). The procedure, abridged:
as §2

Assay [7] is filed under the species Homo sapiens. Put plainly: Compound was tested for the inhibitory activity against serotonin secretion by adenosine -Diphosphate (ADP (1-5 uM)). An outline of the steps: as §1

Broadly, the IC50 is the concentration needed to halve the response being measured. In the case of `O=c1c(O)c(O)oc2ccc(Cl)cc12`, the concentration for half-maximal inhibition (IC50) in assay [1] came to 466 µM; in assay [2], 814 µM; in assay [3], 363 µM; in assay [4] it was 2380 µM; in assay [5] it was 739 µM; in assay [6], 1510 µM.
In the case of `O=C(O)C1Cc2cc(Cl)ccc2O1` (stereo not given), the 50% inhibitory concentration (IC50) in assay [2] was 1010 µM; in assay [3] it was 533 µM; in assay [7], 419 µM; in assay [4], 1440 µM; in assay [5], 851 µM; in assay [6], 1480 µM.
As to `CC(C)(Oc1ccc(Cl)cc1)C(=O)O` [CLOFIBRIC ACID], the half-maximal inhibitory concentration (IC50) is greater than 3430 µM in assay [2], greater than 3070 µM in assay [5] and greater than 4000 µM in assay [6].

Source of the values: ChEMBL document CHEMBL1123261, “Comparative antiaggregatory activity in human platelets of a benzopyranone aci-reductone, clofibric acid, and a 2,3-dihydrobenzofuran analogue” (J Med Chem, 1986).
